Reference: ChEMBL document CHEMBL1165950, “Design and synthesis of new potent anticancer pyrazoles with high FLT3 kinase inhibitory selectivity” (Bioorg Med Chem, 2010)

Columns and labels:
Format in all cases: functional
TK-10 = experiment: Cytotoxicity against human TK10 cells assessed as cell growth at 10 uM; conditions: read-out: Activity
Summary of the method: (§1)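 NCI-60 screen: cells grown in RPMI 1640 with 5% FBS and 2 mM L-glutamine, plated at 5000–40,000 cells/well according to doubling time, and preincubated 24 h at 37 °C, 5% CO2. The single 10 µM dose (DMSO stock) was added, then incubated 48 h. Cells were TCA-fixed and stained with 0.4% SRB, read at 515 nm, and growth % calculated against time-zero and control plates.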

PC-3 = experiment: Cytotoxicity against human PC3 cells assessed as cell growth at 10 uM; conditions: read-out: Activity; summary of the method: as §1
[1] = Cytotoxicity against human […] cells assessed as cell growth at 0.001 uM after 48 hrs by sulforhodamine B assay; conditions: read-out: Activity
SF-295 [2] = experiment: Cytotoxicity against human SF295 cells assessed as cell growth at 1 uM after 48 hrs by sulforhodamine B assay; conditions: SF-295, 48 h, read-out: Activity
HCC 2998 = experiment: Cytotoxicity against human HCC2998 cells assessed as cell growth at 0.01 uM after 48 hrs by sulforhodamine B assay; conditions: HCC 2998, 48 h, read-out: Activity
SNB-75 = experiment: Cytotoxicity against human SNB75 cells assessed as cell growth at 0.01 uM after 48 hrs by sulforhodamine B assay; conditions: SNB-75, 48 h, read-out: Activity
RXF 393 = experiment: Cytotoxicity against human RXF393 cells assessed as cell growth at 0.01 uM after 48 hrs by sulforhodamine B assay; conditions: RXF 393, 48 h, read-out: Activity
UO-31 = experiment: Cytotoxicity against human UO31 cells assessed as cell growth at 0.01 uM after 48 hrs by sulforhodamine B assay; conditions: UO-31, 48 h, read-out: Activity
SF-268 [3] = experiment: Cytotoxicity against human SF268 cells assessed as cell growth at 0.001 uM after 48 hrs by sulforhodamine B assay; conditions: SF-268, 48 h, read-out: Activity
U-251 = experiment: Cytotoxicity against human U251 cells assessed as cell growth at 0.001 uM after 48 hrs by sulforhodamine B assay; conditions: U-251, 48 h, read-out: Activity
SK-MEL-5 = experiment: Cytotoxicity against human SK-MEL-5 cells assessed as cell growth at 0.001 uM after 48 hrs by sulforhodamine B assay; conditions: SK-MEL-5, 48 h, read-out: Activity
NCI-H460 = experiment: Growth inhibition of human NCI-H460 cells after 48 hrs by sulforhodamine B assay; conditions: NCI-H460, 48 h; for CC50: read-out: LC50 (the source's name)
Summary of the method: (§2)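 NCI 60-cell screen, five-dose mode. Cells grown in RPMI 1640 with 5% FBS and 2 mM L-glutamine and plated at 5000-40,000 cells/well according to doubling time. After 24 h preincubation, a Tz plate was TCA-fixed. Five concentrations (10-fold or 1/2 log dilutions) were applied for 48 h at 37 °C. SRB staining read at 515 nm. IC50 taken from [(Ti-Tz)/(C-Tz)]×100 = 50.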

SF-295 [4] = experiment: Growth inhibition of human SF295 cells after 48 hrs by sulforhodamine B assay; conditions: SF-295, 48 h; for CC50: read-out: LC50 (the source's name); summary of the method: as §2
SK-MEL-2 [5] = experiment: Growth inhibition of human SK-MEL-2 cells after 48 hrs by sulforhodamine B assay; conditions: SK-MEL-2, 48 h; for CC50: read-out: LC50 (the source's name); summary of the method: as §2
UACC-62 = experiment: Growth inhibition of human UACC62 cells after 48 hrs by sulforhodamine B assay; conditions: UACC-62, 48 h; for CC50: read-out: LC50 (the source's name); summary of the method: as §2
BT-549 = experiment: Cytotoxicity against human BT549 cells assessed as cell growth at 0.01 uM after 48 hrs by sulforhodamine B assay; conditions: BT-549, 48 h, read-out: Activity
Summary of the method: (§3)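 NCI-60 five-dose screen. Cells were grown in RPMI 1640 with 5% FBS and 2 mM L-glutamine, plated at 5000–40,000 cells/well and preincubated for 24 h. Time-zero plates were TCA-fixed. DMSO-solubilized drug was added at five concentrations (10-fold or ½-log serial dilutions) for 48 h at 37 °C, 5% CO2. Cells were TCA-fixed, stained with 0.4% SRB and read at 515 nm. Percent growth used time-zero, control and test absorbances.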

NCI-H23 = experiment: Cytotoxicity against human NCI-H23 cells assessed as cell growth at 100 nM after 48 hrs by sulforhodamine B assay; conditions: NCI-H23, 48 h, read-out: Activity
NCI/ADR-RES = experiment: Cytotoxicity against human NCI/ADR-RES cells assessed as cell growth at 1 uM after 48 hrs by sulforhodamine B assay; conditions: read-out: Activity
SK-OV-3 = experiment: Cytotoxicity against human SKOV3 cells assessed as cell growth at 1 uM after 48 hrs by sulforhodamine B assay; conditions: SK-OV-3, 48 h, read-out: Activity
ACHN [6] = experiment: Cytotoxicity against human ACHN cells assessed as cell growth at 1 uM after 48 hrs by sulforhodamine B assay; conditions: read-out: Activity; summary of the method: as §3
SN12C = experiment: Cytotoxicity against human SN12C cells assessed as cell growth at 1 uM after 48 hrs by sulforhodamine B assay; conditions: read-out: Activity
HCT-116 [7] = experiment: Cytotoxicity against human HCT116 cells assessed as cell growth at 10 uM; conditions: read-out: Activity
Summary of the method: (§4)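 Single-dose NCI-60 screen at 10 µM. Cells were grown in RPMI 1640 with 5% FBS and 2 mM L-glutamine, then treated for 48 h at 37 °C. Protein was measured by SRB staining with absorbance at 515 nm. Percentage growth was recorded, and inhibition percentage was calculated as 100 minus growth percentage.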

HCT-15 = experiment: Cytotoxicity against human HCT15 cells assessed as cell growth at 10 uM; conditions: read-out: Activity; summary of the method: as §4
COLO 205 = experiment: Cytotoxicity against human COLO205 cells assessed as cell growth at 10 uM after 48 hrs by sulforhodamine B assay; conditions: COLO 205, 48 h, read-out: Activity
HCT-116 [8] = experiment: Cytotoxicity against human HCT116 cells assessed as cell growth at 10 uM after 48 hrs by sulforhodamine B assay; conditions: HCT-116, 48 h, read-out: Activity
SF-268 [9] = experiment: Cytotoxicity against human SF268 cells assessed as cell growth at 10 uM after 48 hrs by sulforhodamine B assay; conditions: SF-268, 48 h, read-out: Activity
SNB-19 = experiment: Cytotoxicity against human SNB19 cells assessed as cell growth at 10 uM after 48 hrs by sulforhodamine B assay; conditions: SNB-19, 48 h, read-out: Activity
SK-MEL-2 [10] = experiment: Cytotoxicity against human SK-MEL-2 cells assessed as cell growth at 10 uM after 48 hrs by sulforhodamine B assay; conditions: SK-MEL-2, 48 h, read-out: Activity
UACC-257 = experiment: Cytotoxicity against human UACC257 cells assessed as cell growth at 10 uM after 48 hrs by sulforhodamine B assay; conditions: UACC-257, 48 h, read-out: Activity
ACHN [11] = experiment: Cytotoxicity against human ACHN cells assessed as cell growth at 10 uM after 48 hrs by sulforhodamine B assay; conditions: read-out: Activity; summary of the method: as §3

Row | SMILES | growth at 10 µM (TK-10) [%] | growth at 10 µM (PC-3) [%] | growth at 0.001 µM [1] [%] | growth at 1 µM (SF-295 [2]) [%] | growth at 0.01 µM (HCC 2998) [%] | growth at 0.01 µM (SNB-75) [%] | growth at 0.01 µM (RXF 393) [%] | growth at 0.01 µM (UO-31) [%] | growth at 0.001 µM (SF-268 [3]) [%] | growth at 0.001 µM (U-251) [%] | growth at 0.001 µM (SK-MEL-5) [%] | CC50 (NCI-H460) [µM] | GI50 (SF-295 [4]) [µM] | TGI (SF-295 [4]) [µM] | CC50 (SF-295 [4]) [µM] | GI50 (SK-MEL-2 [5]) [µM] | TGI (SK-MEL-2 [5]) [µM] | CC50 (SK-MEL-2 [5]) [µM] | GI50 (UACC-62) [µM] | TGI (UACC-62) [µM] | other results
1 | COc1cc(C)cc(-c2c(-c3ccnc(-c4ccc(C(C)=O)cc4)c3)cnn2CC#N)c1 | 72.6 | 77.3 | 95 | 39 | 98 | 78 | 101 | 87 | 97 | 104 | 95 | > 100 | 5.84 | > 100 | > 100 | 5.88 | > 100 | > 100 | 4.05 | > 100 | GI50 (NCI-H460): 2.41 µM; CC50 (UACC-62): > 100 µM; growth at 0.01 µM (BT-549): 86%; growth at 0.1 µM (NCI-H23): 95%; growth at 1 µM (NCI/ADR-RES): 11%; growth at 1 µM (SK-OV-3): 19%; growth at 1 µM (ACHN [6]): 21%; growth at 1 µM (SN12C): 28%; growth at 10 µM (HCT-116 [7]): 23.4%; growth at 10 µM (HCT-15): 53.3%; growth at 10 µM (COLO 205): -67%; growth at 10 µM (HCT-116 [8]): -17%; growth at 10 µM (SF-268 [9]): 23%; growth at 10 µM (SNB-19): 66%; growth at 10 µM (SK-MEL-2 [10]): 20%; growth at 10 µM (UACC-257): 36%; growth at 10 µM (ACHN [11]): 24%
2 | Cc1cc(O)cc(-c2nn(CC#N)cc2-c2ccnc(-c3ccc(N(C)C)cc3)c2)c1 | 52.5 | 40.4 | 96 | -5 | 88 | 75 | 104 | 84 | 97 | 101 | 92 | 70.5 | 2.18 | 8.71 | 84.1 | 4.15 | 15.8 | > 100 | 3.05 | 14 | GI50 (NCI-H460): 2.79 µM; TGI (NCI-H460): 10.2 µM; CC50 (UACC-62): 72.1 µM; growth at 0.01 µM (BT-549): 91%; growth at 0.1 µM (NCI-H23): 98%; growth at 1 µM (NCI/ADR-RES): -10%; growth at 1 µM (SK-OV-3): -11%; growth at 1 µM (ACHN [6]): 18%; growth at 1 µM (SN12C): 26%; growth at 10 µM (HCT-116 [7]): 12.3%; growth at 10 µM (HCT-15): 22.9%; growth at 10 µM (COLO 205): -82%; growth at 10 µM (HCT-116 [8]): -81%; growth at 10 µM (SF-268 [9]): -58%; growth at 10 µM (SNB-19): -15%; growth at 10 µM (SK-MEL-2 [10]): -46%; growth at 10 µM (UACC-257): -25%; growth at 10 µM (ACHN [11]): -30%
3 | COc1cc(C)cc(-c2nn(CC#N)cc2-c2ccnc(-c3ccc(N(C)C)cc3)c2)c1 | 34.7 | 31.6 | 104 | -7 | 107 | 98 | 103 | 92 | 103 | 94 | 99 | 94.7 | 0.304 | 1.91 | > 100 | 1.01 | 45.5 | > 100 | 0.337 | 40.7 | CC50 (UACC-62): > 100 µM; growth at 0.01 µM (BT-549): 100%; growth at 0.1 µM (NCI-H23): 31%; growth at 1 µM (NCI/ADR-RES): -5%; growth at 1 µM (SK-OV-3): -24%; growth at 1 µM (ACHN [6]): 2%; growth at 1 µM (SN12C): 8%; growth at 10 µM (HCT-116 [7]): -31.6%; growth at 10 µM (HCT-15): 8.19%; growth at 10 µM (COLO 205): -61%; growth at 10 µM (HCT-116 [8]): -44%; growth at 10 µM (SF-268 [9]): -32%; growth at 10 µM (SNB-19): 9%; growth at 10 µM (SK-MEL-2 [10]): -12%; growth at 10 µM (UACC-257): 13%; growth at 10 µM (ACHN [11]): -18%
